Screens deposited in PubChem by The Scripps Research Institute Molecular Screening Center.
CHRM5 antagonist: CHRM5 antagonism in calcium assay. CHO-hM5 cells, Fluo-8 calcium fluorescence, ACh EC80. AID 624040. 0.59% of 360,000 active. inhibition, % at 3 µM;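 active = inhibition above a per-plate cutoff, the mean of that plate's test compounds plus 3 SD, cut at about 27% in these data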
CHRM5 agonist: CHRM5 agonism in calcium assay; P08912; CHO-K1 hM5 cells, Fluo-8 calcium fluorescence; 0% DMSO wells, 100% maximal acetylcholine response; activation, % at 3 µM; 0.19% of 360,000 active; AID 624037;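 active = activation above the run's mean over test compounds plus 3 SD, cut at about 23% in these data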;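 note: signal is peak over basal fluorescence ratio across the kinetic read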
M4 PAM: positive allosteric modulators of human muscarinic M4 receptor; P08173; CHO-K1 hM4/Gqi5, Fluo-8 calcium fluorescence, ACh EC20; 0% = ACh EC20, 100% = maximal ACh; activation, % at 3 µM; 0.4% of 360,000 active;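 active = activation above its plate's cutoff, the mean activation of sample wells plus 3 SD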
Target sequence (P08173 whole entry, looked up): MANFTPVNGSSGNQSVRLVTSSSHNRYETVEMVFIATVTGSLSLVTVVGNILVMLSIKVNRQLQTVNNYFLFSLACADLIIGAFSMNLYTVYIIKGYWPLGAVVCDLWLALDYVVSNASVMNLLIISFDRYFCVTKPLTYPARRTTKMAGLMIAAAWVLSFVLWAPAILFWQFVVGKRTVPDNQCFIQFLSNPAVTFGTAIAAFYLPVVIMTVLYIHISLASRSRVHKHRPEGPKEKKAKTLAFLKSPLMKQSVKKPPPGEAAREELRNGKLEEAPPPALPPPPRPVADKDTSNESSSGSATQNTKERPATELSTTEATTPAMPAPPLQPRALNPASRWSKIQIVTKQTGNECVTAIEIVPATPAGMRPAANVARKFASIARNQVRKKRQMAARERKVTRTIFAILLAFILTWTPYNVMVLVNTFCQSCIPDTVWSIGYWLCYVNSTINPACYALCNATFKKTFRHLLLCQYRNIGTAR
CHRM4 agonist: CHRM4 agonism in calcium assay; AID 624127; activation, % at 3 µM; 0.14% of 360,000 active; P08173; CHO-K1 hM4/Gqi5, Fluo-8 calcium fluorescence; vehicle 0%, full acetylcholine response 100%;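 active = activation above the run mean over all test wells plus 3 SD, cut at about 32% in these data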;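 note: peak over basal fluorescence ratio per well then scaled between controls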
M4 antag: blocks acetylcholine activation of human M4 receptor. P08173. CHO-hM4 cells, ACh EC80, Fluo-8 calcium fluorescence. inhibition, % at 3 µM. 0.73% of 360,000 active;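 active = inhibition above its plate's cutoff, the mean inhibition of sample wells plus 3 SD, cut at about 27% in these data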
M5 PAM: potentiates acetylcholine response at human M5 receptor; P08912; CHO-K1 hM5, Fluo-8 calcium, ACh EC20 PAM; 0% = ACh EC20, 100% = ACh EC100; activation, % at 3 µM; 0.3% of 360,000 active;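 active = activation above the run cutoff, the mean activation of all test compounds plus 3 SD, cut at about 18% in these data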
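Test system: CHO-K1 hM5 cells / Doses: single-point, 3 µM nominal / Times: Post-acetylcholine fluorescence recording 140 s / Technique: Fluo-8 calcium fluorescence / Measure: Max/basal fluorescence ratio as % of EC20–EC100 ACh window / Benchmarks: low control EC20 acetylcholine (0%), high control EC100 acetylcholine (100%) / Replicates: one well per compound, no replicates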
Of the large screens only hits and unclear results are named; the others gave an inactive call. Sampled rows, rich in hits. Any-hit rate of the full collection: about 1.8%.

COC(=O)C1=C(C)NC(C)=C(C(=O)OC)C1C(=O)OCC(=O)N1CCCCC1C (centres undefined)	none
CC(C)OCCCNC(=O)NC(=O)c1ccc(Cl)cc1	none
COc1ccc(S(=O)(=O)N2CCC(C(=O)NN3CCCCC3)CC2)cc1OC	none
CC1CCN(c2c(NCC3CCC(C(=O)NC4CCCCCC4)CC3)c(=O)c2=O)CC1 (centres undefined)	M4 antag 30.7
Cn1ccnc1SCC(=O)NC1CCCCC1	none
CCOC(=O)Nc1ccc2c(C)cc(=O)oc2c1	none
Fc1ccc2[nH]c3c(NCc4ccccc4)ncnc3c2c1	CHRM5 antagonist 37
C=CC[C@H](CC(=O)N(CCO)Cc1ccccc1)C(=O)N[C@H](COC(=O)[C@@H](CC=C)CC(=O)OC(C)(C)C)Cc1c[nH]c2ccccc12	M4 antag 26.9
CCOc1ccccc1NC(=O)COC(=O)COc1c(Cl)cc(Cl)c2ccc(C)nc12	CHRM5 antagonist 28, M5 PAM 34
NC(=O)N1c2ccccc2C=Cc2ccccc21	none
Cc1ccccc1NC(=S)NC(=O)/C=C/c1ccco1	M5 PAM 22
O=C(CN1CCN(c2ccccn2)CC1)N1c2ccccc2Sc2ccc(C(F)(F)F)cc21	none
COc1cc(-c2nc3ccc(C)cn3c2NCc2ccccc2)ccc1SC1CCCCC1	none
COc1ccc(NC(=O)C2CCN(S(=O)(=O)c3ccc(N4CCCC4=O)cc3)CC2)c(OC)c1	none
CCN(CC)CCC=C(c1cccs1)c1cccs1	CHRM5 antagonist 28.2, M4 antag 47.5
CNC(=O)c1nn(C)c(=O)[nH]c1=O	none
CC(=O)c1sc(NC(=O)C2(F)C(F)(F)C(F)(F)C(F)(F)C(F)(F)C2(F)F)nc1C	CHRM5 antagonist 29
COC(=O)[C@@]1(Cc2ccc(OC)cc2)[C@@H]2C(=CC(=O)[C@H]2CC(=O)C(=O)N2CCCC2)CN1C(=O)c1ccccc1	M5 PAM 19
Cc1ccc(N2C(=O)c3ccccc3NC2c2ccccc2O)cc1 (centres undefined)	M4 antag 45
CC[C@H](C)[C@H](NS(=O)(=O)c1ccc(C)cc1)C(=O)N1CCC(C(=O)N[C@H](C(=O)O)C(C)C)CC1	M5 PAM 20
CCCS(=O)(=O)NC(=O)C1(C)CCN(C(=O)c2cccc(C)c2C)C1 (centres undefined)	M4 PAM 19
c1ccc(-n2nnc3ccccc32)cc1	M4 antag 81
O=C1C2C3C=CC(CC3)C2C(=O)N1c1ccccc1 (centres undefined)	none
CC(=O)O[C@H]1[C@@H](O)[C@H](O)[C@H](Oc2c(O)c(C)c3c4c2[C@@H](C)CC[C@@H]4[C@@H](C)C[C@@H]3C=C(C)C)O[C@H]1C	none
CCc1c(-c2ccccc2)ncn1Cc1cccc(-c2ccccc2)c1	CHRM5 antagonist 27
N#CC(C#N)=C(Nc1ccc(F)cc1)SCc1cccc(Br)c1	CHRM5 antagonist 32
CCCNC(=O)c1cccc(COCC(F)(F)F)c1	M5 PAM 33.6
CCc1cc(/C(Cc2ccccn2)=N\Nc2ccccc2)c(O)cc1O	none
COc1ccccc1NC(=S)NC(=O)Cc1ccc(Cl)cc1	none
CCOc1cc(Cl)c(CNCCCN2CCOCC2)cc1OC	none
CCC(=O)Nc1nc2c(c(=O)[nH]1)CCCC2	none
O=C(COc1cccnc1[N+](=O)[O-])c1c[nH]c2ccccc12	M4 antag 34
O=C(C[n+]1cc(-c2ccc(Cl)cc2)n2c1CCC2)N1c2ccccc2Sc2ccccc21	CHRM5 antagonist 99, M4 antag 97
Cn1cc(C(=O)c2cccc(Cl)c2Cl)cc1C(=O)O	M5 PAM 21
CCCC(=O)Nn1cnc2c(c1=O)C1(CCCCC1)Cc1ccccc1-2	none
O=c1[nH][nH]c(-c2ccccc2)c1C=Nc1ccc(F)cc1F	M4 PAM 21
CSc1ncccc1C(=O)N1CCCC(CCC(=O)NCc2ccc(F)c(F)c2)C1 (centres undefined)	none
Cn1c(C(=O)NCC2CCCO2)cc2c(=O)[nH]c3ccccc3c21 (centres undefined)	M4 PAM 28
C=CCOc1cccc(C(=O)/C=C2/C(=O)Nc3ccccc32)c1	none
